Measurements published in ChEMBL document CHEMBL1144917, “Synthetic, nondegradable diadenosine polyphosphates and diinosine polyphosphates: their effects on insulin-secreting cells and cultured vascular smooth muscle cells” (J Med Chem, 2003).

How the values were obtained:
Rattus norvegicus [1] = species on record: Rattus norvegicus; assay: Percent of compound radioactivity ([3H]-Ap4A Degradation), in presence of added Ap(s)pCHClpp(s)A, in heparinized rat plasma; assay type: functional; set-up: concentration or dose not given beside the values
Method in brief: (§1)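 Heparinized rat plasma (40 μL) incubated 15 min with 10 nM [3H]Ap4A plus 3 μL saline or 3 μL of a 1 mM analogue solution. Products resolved by TLC on silica gel in dioxane/conc. ammonia/water (6:1:4) alongside unlabeled standards, and spots scintillation counted. Reported as percent of radioactivity per species; mean ± SE of two experiments.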

Rattus norvegicus [2] = species on record: Rattus norvegicus; assay: Percent of compound radioactivity ([3H]-Ap4A Degradation) in heparinized rat plasma (saline); assay type: functional; method in brief: as §1
INS1 [3] = assay: Percent of compound radioactivity ([3H]-Ap4A Degradation), in presence of added Ap4A, in the incubation medium of INS-1 cell membranes; assay type: functional, cell-based; set-up: concentration or dose not given beside the values
Method in brief: (§2)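 Membranes from half-confluent INS-1 cells incubated 10 min at 37 °C in KRH buffer with 5.6 mM glucose, 0.31 μM [3H]Ap4A, with or without 30 μM unlabeled nucleotide. Medium aliquot mixed with unlabeled standards, TLC on silica gel in dioxane/conc. ammonia/water (6:1:4) for 2 h. UV-located spots cut out and scintillation counted. Reported as percent of radioactivity per species; mean ± SE of two experiments.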

INS1 [4] = assay: Percent of compound radioactivity ([3H]-Ap4A Degradation), determined in the incubation medium of INS-1 cell membranes; assay type: functional, cell-based; set-up: concentration or dose not given beside the values; method in brief: as §2
INS1 [5] = assay: Percent of compound radioactivity ([3H]-Ap4A Degradation), in presence of added Ap(s)pCH2pp(s)A, in the incubation medium of INS-1 cell membranes; assay type: functional, cell-based; method in brief: as §2
Rattus norvegicus [6] = species on record: Rattus norvegicus; assay: Percent of compound radioactivity ([3H]-Ap4A Degradation), in presence of added Ap(s)pCH2pp(s)A, in heparinized rat plasma; assay type: functional; set-up: concentration or dose not given beside the values; method in brief: as §1
INS1 [7] = assay: Percent of compound radioactivity ([3H]-Ap4A Degradation), in presence of added Ap(s)pCHClpp(s)A, in the incubation medium of INS-1 cell membranes; assay type: functional, cell-based; method in brief: as §2

Row | SMILES | Radioactivity (Rattus norvegicus [1]) | Radioactivity (Rattus norvegicus [2]) | Radioactivity (INS1 [3]) | Radioactivity (INS1 [4]) | Radioactivity (INS1 [5]) | Radioactivity (Rattus norvegicus [6]) | Radioactivity (INS1 [7])
1 | Nc1ncnc2c1ncn2[C@@H]1O[C@H](COP(=O)(O)OP(=O)(O)OP(=O)(O)O)[C@@H](O)[C@H]1O | 40.5% | 42.1% | 4% | 8.4% | 8.2% | 37.6% | –
2 | Nc1ncnc2c1ncn2[C@@H]1O[C@H](COP(=O)(O)OP(=O)(O)O)[C@@H](O)[C@H]1O | 30.6% | 22.3% | 7.8% | 11.3% | 9.3% | 27.4% | 8.8%
3 | Nc1ncnc2c1ncn2[C@@H]1O[C@H](COP(=O)(O)OP(=O)(O)OP(=O)(O)OP(=O)(O)OC[C@H]2O[C@@H](n3cnc4c(N)ncnc43)[C@H](O)[C@@H]2O)[C@@H](O)[C@H]1O | 26.5% | 21.5% | 70% | 52.4% | 54.9% | 31.6% | 61.3%
4 | Nc1ncnc2c1ncn2[C@@H]1O[C@H](COP(=O)(O)O)[C@@H](O)[C@H]1O | 2.31% | 2.4% | 0.8% | 5.3% | – | 1.98% | –
5 | Nc1ncnc2c1ncn2[C@@H]1O[C@H](CO)[C@@H](O)[C@H]1O | < 1% | < 1% | 15.1% | 22.4% | 19.4% | < 1% | 14.3%
